# Results pooled from the literature.
# Trypanothione synthetase: Trypanothione synthetase (Trypanosoma cruzi, UniProt Q9GT49)
# dxs: 1-deoxy-D-xylulose-5-phosphate synthase (dxs, Deinococcus radiodurans, UniProt Q9RUB5)
# BDKRB2: B2 bradykinin receptor (BDKRB2, Homo sapiens, UniProt P30411)
# HTR2C: 5-hydroxytryptamine receptor 2C (HTR2C, Homo sapiens, UniProt P28335)
# Tmem97: Sigma intracellular receptor 2 (Tmem97, Rattus norvegicus, UniProt Q5U3Y7)
# EAPA: Endothiapepsin (EAPA, Cryphonectria parasitica, UniProt P11838)
# SIK1: Serine/threonine-protein kinase SIK1 (SIK1, Homo sapiens, UniProt P57059)
Compound,target,test,conditions,inhibition [%]
CC(C)(C)OC(=O)CN1C(=O)Cc2c([nH]c3ccc(Br)cc23)-c2ccc(Cl)cc21,Trypanothione synthetase,"enzyme activity, inhibitor, absorbance",30 µM,10.3
O=C(COc1ccc(Cl)cc1Cl)N/N=C/c1c[nH]c2ccccc12,dxs,"enzyme activity, inhibitor",200 µM,45.3
O=C(Nc1ccc(S(=O)(=O)N2CCC(Cl)CC2)cc1)c1ccc([N+](=O)[O-])o1,BDKRB2,"ligand displacement, radioligand",10 µM,4
CCCNc1nc2ccccc2n1Cc1ccc(Cl)cc1,HTR2C,"ligand displacement, radioligand",10 µM,80
CC(C)(C)NC(=O)CN1C(=O)Cc2c([nH]c3ccc(Br)cc23)-c2ccc(Cl)cc21,Trypanothione synthetase,"enzyme activity, inhibitor, absorbance",30 µM,5.8
O=C(c1ccc(Cl)cc1)N(Cc1ccccc1)C1CCCCC1,BDKRB2,cell-free assay,10 µM,-1.6
CCN(Cc1ccccc1C(F)(F)F)C(=O)C1CCN(S(=O)(=O)c2ccc3[nH]ncc3c2)CC1,"Melatonin receptor type 1A (MTNR1A, Homo sapiens, UniProt P48039)","ligand displacement, radioligand",10 µM,34
CC(C)(C)OC(=O)NCCNC(=O)CN1C(=O)Cc2c([nH]c3ccc(Br)cc23)-c2ccc(Cl)cc21,Trypanothione synthetase,"enzyme activity, inhibitor, absorbance",30 µM,38.5
CN(C)C1CCN(CC#Cc2nn(C3CCCC3)c3nc(NCc4ccccc4)ncc23)C1 (stereo not shown),"Rho-associated protein kinase 1 (ROCK1, Homo sapiens, UniProt Q13464)","enzyme activity, inhibitor, FRET",10 µM,-4
FC(F)(F)c1ccc(-c2nnc(-c3cc4c(s3)CCCC4)o2)cn1,dxs,"enzyme activity, inhibitor",120 µM,0
O=C(c1ccc(OCCN2CCCCC2)cc1)c1c(-c2ccc(O)cc2)sc2cc(O)ccc12,Trypanothione synthetase,"enzyme activity, inhibitor, absorbance",25 µM,24.5
COC(=O)CN1C(=O)Cc2c([nH]c3ccc(Br)cc23)-c2ccc(Cl)cc21,Trypanothione synthetase,"enzyme activity, inhibitor, absorbance",30 µM,37.4
CN(Cc1ccc(NC(=O)C2=Cc3cc(-c4ccc(OCCCCCCCF)cc4)ccc3CCC2)cc1)C1CCOCC1,Tmem97,"ligand displacement, radioligand",10 µM,17
CC1CNc2c(cccc2S(=O)(=O)N[C@@H](CCCNC(=N)N)C(=O)N2CC[C@@H](C)C[C@@H]2C(=O)O)C1 (stereo partly shown),"Prothrombin (F2, Bos taurus, UniProt P00735)","enzyme activity, inhibitor, fluorescence",0.1 µg/mL,94
O=C(c1ccc(F)cc1)N(Cc1ccccc1)C1CCCCC1,"B1 bradykinin receptor (BDKRB1, Homo sapiens, UniProt P46663)",cell-free assay,10 µM,-7
NNC(COCc1ccccc1)c1nnnn1CCc1ccc(O)cc1 (stereo not shown),EAPA,"enzyme activity, inhibitor",200 µM,91.5
Cc1ccc(Nc2nccc(N(C)c3ccc4c(C)n(C)nc4c3)n2)cc1S(N)(=O)=O,SIK1,"enzyme activity, inhibitor",10 µM,69
CCC(C)C(NN)c1nnnn1CC(c1ccccc1)c1ccccc1 (stereo not shown),EAPA,"enzyme activity, inhibitor",200 µM,40.3
CCN(CC)C(=O)CN1C(=O)Cc2c([nH]c3ccc(Br)cc23)-c2ccc(Cl)cc21,Trypanothione synthetase,"enzyme activity, inhibitor, absorbance",30 µM,7.8
N#Cc1cc(Cn2c(N3CCCC3)nc3ccccc32)ccc1F,HTR2C,"ligand displacement, radioligand",10 µM,14.4
O=C(CN1C(=O)Cc2c([nH]c3ccc(Br)cc23)-c2ccc(Cl)cc21)NCCN1CCCCC1,Trypanothione synthetase,"enzyme activity, inhibitor, absorbance",30 µM,21.4
NNC(COCc1ccccc1)c1nnnn1Cc1ccc2c(c1)OCO2 (stereo not shown),EAPA,"enzyme activity, inhibitor",200 µM,48.3
COc1cc2c(cc1OC)CN(C(C)CCc1ccc(O)cc1)CC2 (stereo not shown),Tmem97,"ligand displacement, radioligand",0.1 µM,94
O=C(O)c1ncccc1O,"Stromelysin-1 (MMP3, Homo sapiens, UniProt P08254)","enzyme activity, inhibitor","1 mM, pH 6",~50
NNC(CCc1ccccc1)c1nnnn1CC(=O)NCc1cccs1 (stereo not shown),EAPA,"enzyme activity, inhibitor",200 µM,39.1
COc1cc(NC(C)=O)c(Cl)cc1C(=O)Nc1nccs1,BDKRB2,cell-free assay,10 µM,-21.3
CCCC(NN)c1nnnn1Cc1ccccc1 (stereo not shown),EAPA,"enzyme activity, inhibitor",200 µM,3
Oc1cccc(Nc2nc(-c3ccc(F)cc3F)cs2)c1,BDKRB2,cell-free assay,10 µM,-68.7
CNC(=O)c1cc(Oc2ccc(NC(=O)Nc3ccc(Cl)c(C(F)(F)F)c3)cc2)ccn1,SIK1,"enzyme activity, inhibitor",10 µM,3
Ic1cccc2cnccc12,"Poly [ADP-ribose] polymerase tankyrase-2 (TNKS2, Homo sapiens, UniProt Q9H2K2)","enzyme activity, inhibitor",10 µM,12
NCCNC(=O)CN1C(=O)Cc2c([nH]c3ccc(Br)cc23)-c2ccc(Cl)cc21,Trypanothione synthetase,"enzyme activity, inhibitor, absorbance",30 µM,26.3
CC(Cc1ccc(C(C)(C)C)cc1)C(NN)c1nnnn1Cc1ccc2c(c1)OCO2 (stereo not shown),EAPA,"enzyme activity, inhibitor",200 µM,95.3
CCNC(=O)CN1C(=O)Cc2c([nH]c3ccc(Br)cc23)-c2ccc(Cl)cc21,Trypanothione synthetase,"enzyme activity, inhibitor, absorbance",30 µM,41.4
O=C1N=C(N2CCCCN2)S/C1=C\c1ccc(F)cc1O,BDKRB2,"ligand displacement, radioligand",10 µM,< 10
